Entries after “also recorded” stand apart in the source; their conditions may differ.

The target of one assay is T1, ABHD12 (Mus musculus, UniProt Q99LR1).
T1 sequence (Q99LR1 1-398): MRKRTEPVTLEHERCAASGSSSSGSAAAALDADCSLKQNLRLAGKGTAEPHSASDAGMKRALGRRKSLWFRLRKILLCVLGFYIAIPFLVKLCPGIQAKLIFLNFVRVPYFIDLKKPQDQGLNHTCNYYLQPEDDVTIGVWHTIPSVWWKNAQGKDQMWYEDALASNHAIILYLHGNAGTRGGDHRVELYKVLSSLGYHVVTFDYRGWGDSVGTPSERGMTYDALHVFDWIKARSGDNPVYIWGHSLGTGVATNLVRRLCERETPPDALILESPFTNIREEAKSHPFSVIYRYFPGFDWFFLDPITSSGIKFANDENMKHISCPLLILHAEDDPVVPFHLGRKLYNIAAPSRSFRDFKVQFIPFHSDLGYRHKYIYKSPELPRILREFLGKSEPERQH
Experiment: not given
It is filed as in vivo. The note with it: 30 mg/kg, i.p., mice. An outline of the steps: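 Test compound was suspended in EtOH/PEG40 1:1 by bath sonication, then diluted with 9 volumes of DPBS (EtOH/PEG40/DPBS 1:1:18). Freshly prepared solution was given i.p. at 10 μL/g body weight. Mice were anesthetized with isoflurane and euthanized by cervical dislocation, and tissues were harvested. Tissue membrane proteomes were labeled with JJH350 (2 μM, 45 min, 37 °C), clicked to rhodamine azide and read by in-gel fluorescence.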
For the compound `COc1ccc(N2CCN(C(=O)ON3C(=O)C4CN(C(=O)c5ccc(Oc6ccccc6)cc5)CCN4C3=O)CC2)cc1` (stereo not shown) [JJH329, 1,3-Dioxo-7-(4-phenoxybenzoyl)hexahydroimidazo[1,5-a]pyrazine-2(3H)-yl 4-(4-methoxyphenyl)piperazine-1-carboxylate], the “in vivo inhibition of ABHD12” value is given as “only marginal inhibition of ABHD12”.

The next assay has as its system serine hydrolases. Briefly: selectivity by gel-based ABPP with FP-Rh in mouse brain proteome. It is filed as biochemical. The note with it: FP-Rh probe. The essentials: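 Mouse brain homogenised in DPBS and cleared at 1,400 × g. Membranes pelleted at 16,000 × g (45 min, 4 °C) and resuspended in DPBS; used at 1 mg/mL. Test compound pretreatment: (thio)ureas 20 min at room temperature, NHH-carbamates 45 min at 37 °C. FP-Rh labelling (1 μM final) 45 min at 37 °C. Readout: 10% SDS-PAGE, in-gel fluorescence, band intensities quantified.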
Regarding `COc1ccc(N2CCN(C(=O)ON3C(=O)C4CN(C(=O)c5ccc(Oc6ccccc6)cc5)CCN4C3=O)CC2)cc1` (stereo not shown) [JJH329, 1,3-Dioxo-7-(4-phenoxybenzoyl)hexahydroimidazo[1,5-a]pyrazine-2(3H)-yl 4-(4-methoxyphenyl)piperazine-1-carboxylate], the “selectivity / off-targets among serine hydrolases” value is “ABHD6 was observed as the only off-target”.

A further assay deals with T2, ABHD12 (Homo sapiens, UniProt Q8N2K0).
T2 sequence (Q8N2K0 1-398): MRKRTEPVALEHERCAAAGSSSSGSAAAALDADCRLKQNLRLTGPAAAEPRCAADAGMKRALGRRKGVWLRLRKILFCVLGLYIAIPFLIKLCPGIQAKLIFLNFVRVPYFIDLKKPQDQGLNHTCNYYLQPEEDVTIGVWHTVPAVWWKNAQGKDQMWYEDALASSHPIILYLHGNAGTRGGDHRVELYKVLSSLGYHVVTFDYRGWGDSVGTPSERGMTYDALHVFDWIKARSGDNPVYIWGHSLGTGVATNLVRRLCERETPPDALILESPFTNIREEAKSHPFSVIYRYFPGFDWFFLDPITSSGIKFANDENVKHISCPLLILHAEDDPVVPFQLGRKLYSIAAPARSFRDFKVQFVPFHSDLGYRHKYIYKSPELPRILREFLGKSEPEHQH
Experiment: not given
It is filed as biochemical. The note with it: FP-Rh probe 1 μM.
In the case of `FC(F)(F)c1cnc(N2CCC(NC(=S)Nc3cccnc3)CC2)c(Cl)c1` [DO130], the “time-dependent inhibition of ABHD12” value is “did not show time-dependent inhibition of ABHD12”.

Another assay deals with T2, ABHD12. Briefly: lyso-PS hydrolysis. Format: biochemical. The note with it: 17:1 lyso-PS 100 μM. An outline of the steps:
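Test compound preincubated 20 min at room temperature with ABHD12-overexpressing HEK293T membrane (0.25 mg/mL) in DPBS. 17:1 lyso-PS added (100 μM final) and run 30 min at 37 °C. Quench: 2:1 CHCl3/MeOH containing 1 nmol 15:0 FFA internal standard. Organic phase analysed by LC-MS, ESI negative mode, SIM at m/z 267.20 (17:1 FFA product) and 241.20 (15:0 FFA).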
`Cc1cnc(N2CCN(NC(=S)Nc3cccnc3)CC2)c(Cl)c1` [DO127]: the “ABHD12 inhibitory activity, lyso-PS substrate assay” value is “did not show any ABHD12 inhibitory activity”.

The next assay has as its target T1, ABHD12. Briefly: gel-based ABPP of mouse brain membrane proteome using the JJH350 probe. It is filed as biochemical. The note with it: JJH350 probe; SAR statements. An outline of the steps:
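Mouse brain was dounce-homogenized in DPBS, cleared at 1,400 × g (3 min, 4 °C) and spun at 16,000 × g (45 min, 4 °C); the membrane pellet was washed and resuspended. Proteome (1 mg/mL) was pretreated with test compound (20 min rt for (thio)ureas; 45 min 37 °C for carbamates), then labeled with JJH350 (2 μM final, 45 min, 37 °C).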
For `FC(F)(F)c1cnc(N2CCCC(NC(=S)Nc3cccnc3)C2)c(Cl)c1` (stereo not shown) [compound 13, N-3-Pyridyl-N’-[1-{3-chloro-5-(trifluoromethyl)pyridin-2-yl}piperidin-3-yl]thiourea], the “ABHD12 inhibitory activity, gel-based ABPP” value is “abolished ABHD12 inhibitory activity; also recorded: dramatically reduced ABHD12 inhibitory activity”.

As for `Cc1c(Oc2ccc(OC(F)(F)F)cc2)ccnc1N1CCC(NC(=S)Nc2cccnc2)CC1` [compound 40, N-3-Pyridyl-N’-(1-[3-methyl-4-{4-(trifluoromethoxy)phenoxy}pyridine-2-yl]piperidin-4-yl)thiourea], the “ABHD12 inhibitory activity, gel-based ABPP” value was “did not alter potency”.

With `FC(F)(F)c1cnc(N2CCC(NC(=S)Nc3cnc4ccccc4c3)CC2)c(Cl)c1` [compound 10], the “ABHD12 inhibitory activity, gel-based ABPP” value was “diminished potency towards ABHD12”.

Turning to `O=C(Nc1cccnc1)NC1CCN(c2ncc(C(F)(F)F)cc2Cl)CC1` [compound 8], the “ABHD12 inhibitory activity, gel-based ABPP” value was “substantial loss in activity”.

For the compound `FC(F)(F)c1cnc(N2CCC(NC(=S)N3CCCc4ccccc43)CC2)c(Cl)c1` [compound 11], the “ABHD12 inhibitory activity, gel-based ABPP” value is on record as “diminished potency towards ABHD12”.

Take `FC(F)(F)Oc1ccc(Oc2ccnc(N3CCC[C@H](NC(=S)Nc4cccnc4)C3)c2Cl)c(Cl)c1` [(S)-DO271]: the “ABHD12 inhibitory activity, gel-based ABPP” value is reported as “less active than (R)-DO271”.

As for `S=C(Nc1cccnc1)NC1CCN(c2ncccc2Cl)CC1` [compound 22], the “ABHD12 inhibitory activity, gel-based ABPP” value is “abolished ABHD12 activity up to 5 μM”.

As to `COc1ccnc(N2CCC(NC(=S)Nc3cccnc3)CC2)c1` [compound 31], the “ABHD12 inhibitory activity, gel-based ABPP” value is given as “even more deleterious effect”.

Take `COc1ccc(NC(=S)NC2CCN(c3ncc(C(F)(F)F)cc3Cl)CC2)cn1` [compound 9, N-{6-(methoxy)Pyridin-3-yl}-N’-[1-{3-chloro-5-(trifluoromethyl)pyridin-2-yl}piperidin-4-yl]thiourea]: the “ABHD12 inhibitory activity, gel-based ABPP” value is given as “diminished potency towards ABHD12”.

Turning to `N#Cc1c(Oc2ccc(OC(F)(F)F)cc2)ccnc1N1CCC(NC(=S)Nc2cccnc2)CC1` [compound 41], the “ABHD12 inhibitory activity, gel-based ABPP” value is listed as “reduced ABHD12 inhibitory activity”.

Regarding `FC(F)(F)c1cccc(N2CCC(NC(=S)Nc3cccnc3)CC2)n1` [compound 26], the “ABHD12 inhibitory activity, gel-based ABPP” value was “first sub-micromolar inhibitors in this series”.

With `FC(F)(F)Oc1ccc(Oc2ccnc(N3CCC(NC(=S)Nc4cccnc4)CC3)c2C(F)(F)F)cc1` [compound 42], the “ABHD12 inhibitory activity, gel-based ABPP” value was “reduced ABHD12 inhibitory activity”.

Turning to `FC(F)(F)c1cnc(N2C3CCC2CC(NC(=S)Nc2cccnc2)C3)c(Cl)c1` (stereo not shown) [compound 21], the “ABHD12 inhibitory activity, gel-based ABPP” value was “impaired ABHD12 activity relative to DO130”.

On to `FC(F)(F)c1cnc(N2CCCC(NC(=S)Nc3cccnc3)CC2)c(Cl)c1` (stereo not shown) [compound 15], for which the “ABHD12 inhibitory activity, gel-based ABPP” value is “substantial reductions”.

Consider `FC(F)(F)c1ccc(N2CCC(NC(=S)Nc3cccnc3)CC2)nc1` [compound 23], for which the “ABHD12 inhibitory activity, gel-based ABPP” value is “only a small loss in potency”.

As for `FC(F)(F)c1cnc(N2CCC(NC(=S)Nc3cccnc3)C2)c(Cl)c1` (stereo not shown) [compound 14], the “ABHD12 inhibitory activity, gel-based ABPP” value is “near-complete loss”.

Turning to `Cc1cnc(N2CCN(NC(=S)Nc3cccnc3)CC2)c(Cl)c1` [DO127], the “ABHD12 inhibitory activity, gel-based ABPP” value is “did not show any ABHD12 inhibitory activity”.

Take `Cc1cnc(N2CCC(NC(=S)Nc3cccnc3)CC2)c(Cl)c1` [DO129, N-3-Pyridyl-N’-[1-{3-chloro-5-(methyl)pyridin-2-yl}piperidin-4-yl]thiourea]: the “ABHD12 inhibitory activity, gel-based ABPP” value is “exhibited ABHD12 inhibitory activity”.

As for `FC(F)(F)c1cnc(N2CCC(NC(=S)Nc3ccccc3)CC2)c(Cl)c1` [compound 12], the “ABHD12 inhibitory activity, gel-based ABPP” value was “retained some ABHD12 inhibitory activity, albeit slightly lower than that of DO130”.

Take `CN(C(=S)Nc1cccnc1)C1CCN(c2ncc(C(F)(F)F)cc2Cl)CC1` [compound 20]: the “ABHD12 inhibitory activity, gel-based ABPP” value is “weakened ABHD12 activity”.

Turning to `Fc1ccc(Oc2ccnc(N3CCC(NC(=S)Nc4cccnc4)CC3)c2)cc1` [compound 37], the “ABHD12 inhibitory activity, gel-based ABPP” value was “increased potency”.

As for `FC(F)(F)c1ccnc(N2CCC(NC(=S)Nc3cccnc3)CC2)c1` [compound 24], the “ABHD12 inhibitory activity, gel-based ABPP” value is “first sub-micromolar inhibitors in this series”.

`FC(F)(F)Oc1ccc(Oc2ccnc(N3CCC(NC(=S)Nc4cccnc4)CC3)c2)cc1` [compound 38]: the “ABHD12 inhibitory activity, gel-based ABPP” value is on record as “increased potency”.

For `FC(F)(F)c1cnc(N2CCC(NC(=S)Nc3cccnc3)CC2)c(Cl)c1` [DO130], the “ABHD12 inhibitory activity, gel-based ABPP” value is recorded as “ABHD12 inhibitory activity as commercial AW01275”.

Staying with this assay, now noted: compared to 28 or 38.
Consider `FC(F)(F)Oc1ccc(Oc2ccnc(N3CCC(NC(=S)Nc4cccnc4)CC3)c2Cl)cc1` [compound 39], for which the “increase in ABHD12 inhibitory activity” value is > 10 fold.

The assay is the same for the next values; noted with them: compared to DO264.
Turning to `FC(F)(F)Oc1ccc(Oc2ccnc(N3CCCC(NC(=S)Nc4cccnc4)C3)c2Cl)c(Cl)c1` (racemic) [(S,R)-DO271], the “reduction in potency for ABHD12 inhibition” value was ~ 10,000 fold.

The same assay, now with this note: relative to 39.
Take `FC(F)(F)Oc1cccc(Oc2ccnc(N3CCC(NC(=S)Nc4cccnc4)CC3)c2Cl)c1` [compound 43]: the “lower potency of regioisomers” value is listed as 3–4 fold.

On to `FC(F)(F)Oc1ccccc1Oc1ccnc(N2CCC(NC(=S)Nc3cccnc3)CC2)c1Cl` [compound 44], for which the “lower potency of regioisomers” value is on record as 3–4 fold.

The assay is the same for the next values; noted with them: relative to the 4-CF3 analogue.
With `S=C(Nc1cccnc1)NC1CCN(c2cc(Cl)ccn2)CC1` [compound 30], the “decrease in ABHD12 inhibitory activity on substituting the 4-CF3 group” value is given as ~ 3 fold.

A further assay addresses T1, ABHD12. Briefly: gel-based competitive ABPP using the FP-Rh probe, mouse brain membrane proteome. The note with it: up to 10 μM. It is filed as biochemical. The essentials:
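Mouse brain membrane fraction was prepared by dounce homogenization in DPBS, a 1,400 × g clearing spin, and a 16,000 × g spin (45 min, 4 °C). Proteome (1 mg/mL) was pretreated with test compound (20 min rt for (thio)ureas; 45 min 37 °C for carbamates), then labeled with FP-Rh (1 μM final, 45 min, 37 °C). Samples were quenched in SDS loading buffer, separated by SDS-PAGE and read by in-gel fluorescence.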
For the compound `COc1ccc(N2CCN(C(=O)ON3C(=O)C4CN(Cc5ccc(Oc6ccccc6)cc5)CCN4C3=O)CC2)cc1` (stereo not shown) [ABC34], the “ABHD12 activity” value is recorded as “negligible ABHD12 activity up to 10 μM”.
